Assay [1] has as its target T1, GTP pyrophosphokinase (Escherichia coli K-12) (UniProt P0AG20).
T1 sequence (whole entry): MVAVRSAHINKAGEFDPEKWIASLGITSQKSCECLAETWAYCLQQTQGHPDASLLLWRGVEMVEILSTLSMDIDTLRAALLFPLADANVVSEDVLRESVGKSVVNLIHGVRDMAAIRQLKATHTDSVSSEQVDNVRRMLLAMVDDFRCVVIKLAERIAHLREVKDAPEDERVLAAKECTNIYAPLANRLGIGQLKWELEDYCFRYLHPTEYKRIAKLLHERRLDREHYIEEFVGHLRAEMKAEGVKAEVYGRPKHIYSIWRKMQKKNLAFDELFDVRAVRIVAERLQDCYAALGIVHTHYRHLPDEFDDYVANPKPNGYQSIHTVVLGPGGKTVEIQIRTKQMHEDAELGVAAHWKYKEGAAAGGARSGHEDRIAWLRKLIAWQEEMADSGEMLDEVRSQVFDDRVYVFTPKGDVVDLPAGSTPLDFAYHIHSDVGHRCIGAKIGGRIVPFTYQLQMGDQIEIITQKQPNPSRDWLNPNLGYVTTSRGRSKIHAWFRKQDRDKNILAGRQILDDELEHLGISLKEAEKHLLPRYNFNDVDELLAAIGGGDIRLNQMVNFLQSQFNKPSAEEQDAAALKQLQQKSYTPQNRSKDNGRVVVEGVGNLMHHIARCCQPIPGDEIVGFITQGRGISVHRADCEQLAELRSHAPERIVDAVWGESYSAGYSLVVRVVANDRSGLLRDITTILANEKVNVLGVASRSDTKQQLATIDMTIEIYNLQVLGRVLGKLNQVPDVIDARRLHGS
In words: Inhibition of synthetic activity of Escherichia coli RelA assessed as inhibition of (p)ppGpp accumulation at 5 to 10 mM after 60 mins.

The target of assay [2] is T2, Bifunctional (p)ppGpp synthase/hydrolase RelA (Streptococcus dysgalactiae subsp. equisimilis) (UniProt Q54089).
T2 sequence (whole entry): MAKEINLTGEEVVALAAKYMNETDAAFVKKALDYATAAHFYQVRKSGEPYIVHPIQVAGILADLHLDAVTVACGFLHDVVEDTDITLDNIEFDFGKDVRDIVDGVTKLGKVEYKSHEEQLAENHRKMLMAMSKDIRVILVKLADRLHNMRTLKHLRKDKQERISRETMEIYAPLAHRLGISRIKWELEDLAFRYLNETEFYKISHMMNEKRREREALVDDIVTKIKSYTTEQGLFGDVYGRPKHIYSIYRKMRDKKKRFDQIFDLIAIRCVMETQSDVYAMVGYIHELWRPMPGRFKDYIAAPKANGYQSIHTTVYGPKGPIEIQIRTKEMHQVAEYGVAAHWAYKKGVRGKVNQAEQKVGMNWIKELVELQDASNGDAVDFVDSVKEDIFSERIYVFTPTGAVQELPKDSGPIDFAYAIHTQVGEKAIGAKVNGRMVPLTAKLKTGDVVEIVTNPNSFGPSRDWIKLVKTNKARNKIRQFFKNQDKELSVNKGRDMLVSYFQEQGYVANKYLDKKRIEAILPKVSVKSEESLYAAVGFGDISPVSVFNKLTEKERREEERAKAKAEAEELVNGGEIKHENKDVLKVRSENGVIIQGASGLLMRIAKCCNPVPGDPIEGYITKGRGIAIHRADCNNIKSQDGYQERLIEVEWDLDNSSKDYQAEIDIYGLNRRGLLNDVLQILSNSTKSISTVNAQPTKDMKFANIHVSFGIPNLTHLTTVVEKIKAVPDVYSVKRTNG
Description: Inhibition of synthetic activity of Streptococcus equisimilis RelA assessed as inhibition of (p)ppGpp accumulation at 5 to 10 mM after 5 mins.

The target of assay [3] is T1, GTP pyrophosphokinase (Escherichia coli K-12). In words: Inhibition of Escherichia coli RelA dissociation from L11 mutated ribosome assessed as increase in bound protein at 1 to 10 mM after 4 hrs by chemiluminescence assay relative to control. Summed up:
(§1)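 Ribosomes were isolated through a 40% sucrose cushion from E. coli grown in LB at 37 °C. RelA plus ribosomes and analogue at 1–10 mM were centrifuged 4 h at 32,000 rpm, 4 °C, and split into soluble and ribosomal fractions. Ribosomal fractions were run on 12% SDS-PAGE, blotted to PVDF and probed with anti-His antibody (1:10,000).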

Assay [4] concerns the target T2, Bifunctional (p)ppGpp synthase/hydrolase RelA (Streptococcus dysgalactiae subsp. equisimilis). In words: Inhibition of synthetic activity of Streptococcus equisimilis RelA assessed as inhibition of (p)ppGpp accumulation at 0.5 mM after 5 mins.
For assay [5], the system named is T3, GTP pyrophosphokinase (Escherichia coli K-12), P0AG20 [G251E].
T3 sequence (whole entry): T1 sequence (whole entry) with G251E
In words: Inhibition of Escherichia coli RelA G251E mutant dissociation from ribosome at 1 to 10 mM after 4 hrs by chemiluminescence assay. Summed up: as §1

The target in assay [6] is T1, GTP pyrophosphokinase (Escherichia coli K-12). Description: Inhibition of synthetic activity of Escherichia coli RelA assessed as inhibition of (p)ppGpp accumulation at > 1 mM after 60 mins.
The target is the same in assay [7]. Description: Inhibition of Escherichia coli RelA catalytic site at 5 mM in presence of increasing concentration of GTP. The gist of the method: (§2)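 The buffer was Tris–HCl pH 7.4 with DTT, MgCl2, KCl and (NH4)2SO4. Analogue was held at 5 mM while GTP or ATP was raised. Reactions ran 60 min at room temperature, were stopped with formic acid, and (p)ppGpp accumulation was the read-out.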

The subject of the next assay is Escherichia coli. In words: Inhibition of synthetic activity of Escherichia coli RelA C638F mutant at 1 to 10 mM. Summed up: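 Analogue was added at 1, 5 or 10 mM in duplicate lanes. The buffer was Tris–HCl pH 7.4 containing DTT, MgCl2, KCl and (NH4)2SO4. Reactions ran at room temperature and were stopped with formic acid.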
The target of assay [8] is T1, GTP pyrophosphokinase (Escherichia coli K-12). In words: Inhibition of Escherichia coli RelA catalytic site at 5 mM in presence of increasing concentration of ATP. Summed up:
as §2

Assay [9] addresses T2, Bifunctional (p)ppGpp synthase/hydrolase RelA (Streptococcus dysgalactiae subsp. equisimilis). In words: Inhibition of Streptococcus equisimilis RelA catalytic site at 5 mM in presence of increasing concentration of ATP.
Assay [10] has the same target. Description: Inhibition of Streptococcus equisimilis RelA catalytic site at 5 mM in presence of increasing concentration of GTP.
The target in assay [11] is T1, GTP pyrophosphokinase (Escherichia coli K-12). In words: Inhibition of synthetic activity of Escherichia coli RelA assessed as inhibition of (p)ppGpp accumulation at 0.1 to 0.5 mM after 60 mins.
Assay [12] shares this target. In words: Inhibition of Escherichia coli RelA dissociation from ribosome assessed as increase in bound protein at 1 to 10 mM after 4 hrs by chemiluminescence assay relative to control. The gist of the method:
as §1

Structures are written as SMILES. Residue numbers refer to the chain shown, from its start. Active and inactive are the calls of the source. No cut-off for these calls is given here.

What is called inhibition is the drop in the measured response relative to a control, in per cent. `CC1(C)O[C@@H]2[C@H](O1)[C@@H](COP(=O)(O)CP(=O)(O)O)O[C@H]2n1cnc2c(=O)[nH]c(N)nc21`: the inhibition entry in assay [1] and in assay [2] was “Active” each time.

Regarding `Nc1nc2c(ncn2[C@@H]2O[C@H](COP(=O)(O)CP(=O)(O)O)[C@@H](O)[C@H]2O)c(=O)[nH]1`, the inhibition entry in [1] and in assay [2] was “Active” throughout.

Regarding `Nc1nc2c(ncn2[C@H]2C[C@H](OP(=O)(O)CP(=O)(O)O)[C@@H](COP(=O)(O)CP(=O)(O)O)O2)c(=O)[nH]1`, the inhibition entry in [3], in [5], in [7], in [10] and in assay [11] was “inactive” each time. Moreover, the inhibition entry (in assay [1]; in assay [2]; in the assay on Escherichia coli; in assay [8]; in assay [9]) was “Active” each time. In addition, the inhibition in assay [4] and in assay [6] was more than 50% in each case. Besides, the fold change (FC) in [12] was 3.

On to `Nc1nc2c(ncn2[C@H]2C[C@H](OP(=O)(O)CP(=O)(O)O)[C@@H](CO)O2)c(=O)[nH]1`, for which the inhibition entry in [1] and in assay [2] was “Active” in each case.

Consider `CC(C)C(=O)Nc1nc2c(ncn2[C@@H]2O[C@H](COP(=O)(O)CP(=O)(O)O)[C@@H](OP(=O)(O)CP(=O)(O)O)[C@H]2O[Si](C)(C)C(C)(C)C)c(=O)[nH]1`, for which the inhibition result in assay [1] and in [2] was “Active” throughout.

On to `Nc1nc2c(ncn2[C@@H]2O[C@H](COP(=O)(O)CP(=O)(O)O)[C@@H](OP(=O)(O)CP(=O)(O)O)[C@H]2O)c(=O)[nH]1`, for which the inhibition result in assay [1] and in assay [2] was “Active” in each case.

With `CC(C)C(=O)Nc1nc2c(ncn2[C@@H]2O[C@H](COP(=O)(O)CP(=O)(O)O)[C@@H](OP(=O)(O)CP(=O)(O)O)[C@H]2O)c(=O)[nH]1`, the inhibition result in assay [1] and in [2] was “Active” in each case.

The values are drawn from ChEMBL document CHEMBL1165966, “ppGpp analogues inhibit synthetase activity of Rel proteins from Gram-negative and Gram-positive bacteria” (Bioorg Med Chem, 2010).
